Reference: ChEMBL document CHEMBL3112482, “Nonclassical antifolates, part 5. Benzodiazepine analogs as a new class of DHFR inhibitors: synthesis, antitumor testing and molecular modeling study” (Eur J Med Chem, 2014)

Assays:
[1] = tested on: SK-MEL-28; test: Growth inhibition of human SK-MEL-28 cells at 10 uM after 48 hrs; format: functional; conditions: SK-MEL-28, 48 h, read-out: GI
Procedure, shortened: (§1)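 NCI 60-cell-line disease-oriented human tumor panel, single-dose primary screen at 10 µM. Data given as mean-graph percent growth of treated cells, reported as percent growth inhibition (GI %).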

[2] = tested on: SNB-75; test: Growth inhibition of human SNB75 cells at 10 uM after 48 hrs; format: functional; conditions: SNB-75, 48 h, read-out: GI; procedure, shortened: as §1
[3] = Cytotoxicity against human prostate cancer cells at 10 uM after 48 hrs; format: functional; conditions: Cancer cell lines
[4] = tested on: T47D; test: Growth inhibition of human T47D cells at 10 uM after 48 hrs; format: functional; conditions: read-out: GI; procedure, shortened: as §1
[5] = target: T1, Dihydrofolate reductase (Bos taurus, UniProt P00376); test: Inhibition of bovine liver DHFR measured for every 1 min of 10 mins
T1 sequence (P00376 whole entry): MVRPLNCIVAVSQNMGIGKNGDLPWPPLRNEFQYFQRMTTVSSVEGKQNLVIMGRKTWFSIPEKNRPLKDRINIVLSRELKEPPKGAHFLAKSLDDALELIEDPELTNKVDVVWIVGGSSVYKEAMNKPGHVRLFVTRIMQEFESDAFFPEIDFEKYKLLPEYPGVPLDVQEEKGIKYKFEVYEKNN

[6] = tested on: TK-10; test: Growth inhibition of human TK10 cells at 10 uM after 48 hrs; format: functional; conditions: TK-10, 48 h, read-out: GI; procedure, shortened: as §1
[7] = tested on: MDA-MB-231; test: Growth inhibition of human MDA-MB-231 cells at 10 uM after 48 hrs; format: functional; conditions: MDA-MB-231, 48 h, read-out: GI
Procedure, shortened: (§2)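 Single-dose primary screen in the NCI 60 human tumour cell line panel, run at the NCI facility. The panel covers nine subpanels: leukaemia, non-small cell lung, colon, CNS, melanoma, ovarian, renal, prostate and breast. Read-out was percent growth of treated cells, shown as a mean graph and reported as percent growth inhibition.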

[8] = tested on: SF-268; test: Growth inhibition of human SF268 cells at 10 uM after 48 hrs; format: functional; conditions: SF-268, 48 h, read-out: GI; procedure, shortened: as §1
[9] = tested on: PC-3; test: Growth inhibition of human PC3 cells at 10 uM after 48 hrs; format: functional; conditions: PC-3, 48 h, read-out: GI; procedure, shortened: as §2
[10] = Growth inhibition of human OVCAR5 cells at 10 uM after 48 hrs; format: functional; conditions: OVCAR-5, 48 h, read-out: GI; procedure, shortened: as §2
[11] = Growth inhibition of human Hs 578T cells at 10 uM after 48 hrs; format: functional; conditions: read-out: GI; procedure, shortened: as §2
[12] = tested on: NCI-H322M; test: Growth inhibition of human NCI-H322M cells at 10 uM after 48 hrs; format: functional; conditions: read-out: GI; procedure, shortened: as §2
[13] = tested on: SK-OV-3; test: Growth inhibition of human SKOV3 cells at 10 uM after 48 hrs; format: functional; conditions: SK-OV-3, 48 h, read-out: GI; procedure, shortened: as §1
[14] = Growth inhibition of human EKVX cells at 10 uM after 48 hrs; format: functional; conditions: read-out: GI; procedure, shortened: as §2
[15] = tested on: SNB-19; test: Growth inhibition of human SNB19 cells at 10 uM after 48 hrs; format: functional; conditions: SNB-19, 48 h, read-out: GI; procedure, shortened: as §1
[16] = Growth inhibition of human OVCAR4 cells at 10 uM after 48 hrs; format: functional; conditions: OVCAR-4, 48 h, read-out: GI; procedure, shortened: as §2
[17] = Growth inhibition of human NCI-ADR-RES cells at 10 uM after 48 hrs; format: functional; conditions: read-out: GI; procedure, shortened: as §2
[18] = tested on: NCI-H23; test: Growth inhibition of human NCI-H23 cells at 10 uM after 48 hrs; format: functional; conditions: NCI-H23, 48 h, read-out: GI; procedure, shortened: as §2
[19] = tested on: MCF7; test: Growth inhibition of human MCF7 cells at 10 uM after 48 hrs; format: functional; conditions: MCF7, 48 h, read-out: GI; procedure, shortened: as §2
[20] = tested on: SR; test: Growth inhibition of human SR cells at 10 uM after 48 hrs; format: functional; conditions: read-out: GI; procedure, shortened: as §1
[21] = Growth inhibition of human UO31 cells at 10 uM after 48 hrs; format: functional; conditions: UO-31, 48 h, read-out: GI; procedure, shortened: as §1
[22] = tested on: K562; test: Growth inhibition of human K562 cells at 10 uM after 48 hrs; format: functional; conditions: K562, 48 h, read-out: GI; procedure, shortened: as §2
[23] = tested on: CCRF-CEM; test: Growth inhibition of human CCRF-CEM cells at 10 uM after 48 hrs; format: functional; conditions: read-out: GI; procedure, shortened: as §2
[24] = Growth inhibition of human SF539 cells at 10 uM after 48 hrs; format: functional; conditions: SF-539, 48 h, read-out: GI; procedure, shortened: as §1
[25] = tested on: OVCAR-8; test: Growth inhibition of human OVCAR8 cells at 10 uM after 48 hrs; format: functional; conditions: OVCAR-8, 48 h, read-out: GI; procedure, shortened: as §2
[26] = tested on: 786-0; test: Growth inhibition of human 786-0 cells at 10 uM after 48 hrs; format: functional; conditions: 786-0, 48 h, read-out: GI; procedure, shortened: as §2
[27] = tested on: NCI-H226; test: Growth inhibition of human NCI-H226 cells at 10 uM after 48 hrs; format: functional; conditions: NCI-H226, 48 h, read-out: GI; procedure, shortened: as §2
[28] = tested on: OVCAR-3; test: Growth inhibition of human OVCAR3 cells at 10 uM after 48 hrs; format: functional; conditions: OVCAR-3, 48 h, read-out: GI; procedure, shortened: as §2
[29] = tested on: HT-29; test: Growth inhibition of human HT-29 cells at 10 uM after 48 hrs; format: functional; conditions: HT-29, 48 h, read-out: GI; procedure, shortened: as §2
[30] = Growth inhibition of human HCC2998 cells at 10 uM after 48 hrs; format: functional; conditions: HCC 2998, 48 h, read-out: GI; procedure, shortened: as §2
[31] = tested on: IGROV-1; test: Growth inhibition of human IGROV1 cells at 10 uM after 48 hrs; format: functional; conditions: IGROV-1, 48 h, read-out: GI; procedure, shortened: as §2
[32] = tested on: KM12; test: Growth inhibition of human KM12 cells at 10 uM after 48 hrs; format: functional; conditions: KM12, 48 h, read-out: GI; procedure, shortened: as §2
[33] = tested on: SN12C; test: Growth inhibition of human SN12C cells at 10 uM after 48 hrs; format: functional; conditions: read-out: GI; procedure, shortened: as §1
[34] = tested on: CAKI-1; test: Growth inhibition of human CAKI-1 cells at 10 uM after 48 hrs; format: functional; conditions: CAKI-1, 48 h, read-out: GI; procedure, shortened: as §2
[35] = tested on: DU-145; test: Growth inhibition of human DU145 cells at 10 uM after 48 hrs; format: functional; conditions: DU-145, 48 h, read-out: GI; procedure, shortened: as §2
[36] = tested on: SK-MEL-2; test: Growth inhibition of human SK-MEL-2 cells at 10 uM after 48 hrs; format: functional; conditions: SK-MEL-2, 48 h, read-out: GI; procedure, shortened: as §1
[37] = Growth inhibition of human RXF393 cells at 10 uM after 48 hrs; format: functional; conditions: RXF 393, 48 h, read-out: GI; procedure, shortened: as §2

SMILES | inhibition of growth at 10 µM [1] | inhibition of growth at 10 µM [2] | GI50 [3] | LC50 [3] | TGI [3] | inhibition of growth at 10 µM [4] | IC50 [5] | inhibition of growth at 10 µM [6] | inhibition of growth at 10 µM [7] | inhibition of growth at 10 µM [8] | inhibition of growth at 10 µM [9] | inhibition of growth at 10 µM [10] | inhibition of growth at 10 µM [11] | inhibition of growth at 10 µM [12] | inhibition of growth at 10 µM [13] | inhibition of growth at 10 µM [14] | inhibition of growth at 10 µM [15] | inhibition of growth at 10 µM [16] | inhibition of growth at 10 µM [17] | inhibition of growth at 10 µM [18] | also measured
COc1cc(/C=C2\CCCc3c2nc(N)nc3-c2cc(OC)c(OC)c(OC)c2)cc(OC)c1OC | 75.1% | 54.3% | 2.7 µM | > 100 µM | > 100 µM | 72.5% | 21 µM | < 30% | 71.1% | 84.9% | 74.1% | 93.2% | 63% | < 30% | 92.8% | 44% | 38.5% | 73.1% | 96.1% | 88.4% | inhibition of growth at 10 µM [19]: 57%; inhibition of growth at 10 µM [20]: 99%; inhibition of growth at 10 µM [21]: 65.7%; inhibition of growth at 10 µM [22]: 93.6%; inhibition of growth at 10 µM [23]: 97.1%; inhibition of growth at 10 µM [24]: 74.1%
COc1cc(/C=C2\CCCc3c2nc(C)nc3-c2cc(OC)c(OC)c(OC)c2)cc(OC)c1OC | 68.1% | 78.1% | 1.8 µM | > 100 µM | > 100 µM | < 30% | 0.5 µM | 55.5% | 86.9% | 78.8% | 57.4% | 89.2% | 51.4% | 58.9% | 56.1% | < 30% | 38.8% | 57.8% | 85.6% | 66.1% | inhibition of growth at 10 µM [25]: 94.1%; inhibition of growth at 10 µM [26]: 82%; inhibition of growth at 10 µM [27]: 62.4%; inhibition of growth at 10 µM [28]: 72%; inhibition of growth at 10 µM [29]: 92.1%; inhibition of growth at 10 µM [30]: 88.1%; inhibition of growth at 10 µM [31]: 69.3%; inhibition of growth at 10 µM [32]: 97.1%; inhibition of growth at 10 µM [33]: 89.2%; inhibition of growth at 10 µM [19]: 77%; inhibition of growth at 10 µM [20]: < 30%; inhibition of growth at 10 µM [34]: 88.6%; inhibition of growth at 10 µM [35]: 95.1%; inhibition of growth at 10 µM [21]: 48.9%; inhibition of growth at 10 µM [22]: 88.9%; inhibition of growth at 10 µM [36]: 73.4%; inhibition of growth at 10 µM [37]: 77.4%; inhibition of growth at 10 µM [24]: 86.5%
